Source: paper PMC4536915 (Nature chemical biology, 2015)
Values joined by “and” are separate entries in the source; they are usually repeats but may differ in a detail not shown here. Equal values may be shown once.

What was measured:
P. aeruginosa cells = experiment: Killing kinetics; type: cell-based, Pseudomonas aeruginosa; settings: 37°C; linear regression after 1 hr lag
P. aeruginosa PAO1 [1] = experiment: In vitro post-antibiotic effect; type: cell-based, Pseudomonas aeruginosa; settings: 1 h exposure, 1:1000 dilution
How it was run: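 Drug removed by 1:1000 dilution into pre-warmed medium. Regrowth at 37 °C counted immediately and hourly for 8 h (detection limit 1 log10 CFU/mL). Triplicate independent occasions; mechanistic PD model fitted.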

P. aeruginosa PAO1 [2] = experiment: MIC by broth microdilution, wild-type strain; type: cell-based, Pseudomonas aeruginosa; settings: 24 h, 37 °C; listed as F
[3] = Plasma protein binding, equilibrium dialysis, human; type: in vitro ADME; settings: 50 μM
[4] = tested on: P. aeruginosa PAO1 MexABCDXY− (N150); experiment: MIC by broth microdilution, efflux-deficient strain; type: cell-based, Pseudomonas aeruginosa; settings: 24 h, 37 °C; listed as F
[5] = Plasma protein binding, equilibrium dialysis, mouse; type: in vitro ADME; settings: 50 μM
[6] = tested on: P. aeruginosa strain PAO1; experiment: Neutropenic mouse thigh infection model, single dose time course; type: in vivo, CD-1 mice; settings: resistance emergence test

Compound: COc1ccc(-c2ccn(CC[C@](C)(C(=O)NO)S(C)(=O)=O)c(=O)c2)c(F)c1 [Compound 6]
- maximum killing rate (P. aeruginosa cells): 2.8 log10 CFU/hr
- PAE at 4x MIC (P. aeruginosa PAO1 [1]): 1.26 h
- PAE at 8x MIC (P. aeruginosa PAO1 [1]): 1.67 h
- PAE at 16x MIC (P. aeruginosa PAO1 [1]): 1.93 h
- P.ae MIC PAO1 (P. aeruginosa PAO1 [2]): 0.25 μg/ml and 0.61 μM
- free fraction (fu) [3]: 0.28
- P.ae MIC PAO1 MexABCDXY− [4]: 0.0075 μg/ml and 0.018 μM
- free fraction (fu) [5]: 0.41
- CFU from 24 h timepoints on selective media (4× MIC) [6]: no CFU were obtained
